Test results from ChEMBL document CHEMBL3352338, “Development and biological evaluation of potent and selective c-KIT(D816V) inhibitors” (J Med Chem, 2014).
Active and inactive are the calls of the source. The calls are words filed in the database; no cut-off is given here.

Legend:
[1] = target: T1, Mast/stem cell growth factor receptor Kit (Homo sapiens, UniProt P10721); assay: Inhibition of c-KIT (unknown origin) at 1 uM by KINOMEscanning/auto inhibition assay; values are per cent of control
[2] = target: Rho-associated protein kinase 1 (Homo sapiens) (UniProt Q13464); assay: Inhibition of ROCK1 (unknown origin) at 1 uM by KINOMEscanning assay relative to control; values are per cent of control
Rho-associated protein kinase 1 (Homo sapiens), sequence (Q13464 2-1354 limits assumed): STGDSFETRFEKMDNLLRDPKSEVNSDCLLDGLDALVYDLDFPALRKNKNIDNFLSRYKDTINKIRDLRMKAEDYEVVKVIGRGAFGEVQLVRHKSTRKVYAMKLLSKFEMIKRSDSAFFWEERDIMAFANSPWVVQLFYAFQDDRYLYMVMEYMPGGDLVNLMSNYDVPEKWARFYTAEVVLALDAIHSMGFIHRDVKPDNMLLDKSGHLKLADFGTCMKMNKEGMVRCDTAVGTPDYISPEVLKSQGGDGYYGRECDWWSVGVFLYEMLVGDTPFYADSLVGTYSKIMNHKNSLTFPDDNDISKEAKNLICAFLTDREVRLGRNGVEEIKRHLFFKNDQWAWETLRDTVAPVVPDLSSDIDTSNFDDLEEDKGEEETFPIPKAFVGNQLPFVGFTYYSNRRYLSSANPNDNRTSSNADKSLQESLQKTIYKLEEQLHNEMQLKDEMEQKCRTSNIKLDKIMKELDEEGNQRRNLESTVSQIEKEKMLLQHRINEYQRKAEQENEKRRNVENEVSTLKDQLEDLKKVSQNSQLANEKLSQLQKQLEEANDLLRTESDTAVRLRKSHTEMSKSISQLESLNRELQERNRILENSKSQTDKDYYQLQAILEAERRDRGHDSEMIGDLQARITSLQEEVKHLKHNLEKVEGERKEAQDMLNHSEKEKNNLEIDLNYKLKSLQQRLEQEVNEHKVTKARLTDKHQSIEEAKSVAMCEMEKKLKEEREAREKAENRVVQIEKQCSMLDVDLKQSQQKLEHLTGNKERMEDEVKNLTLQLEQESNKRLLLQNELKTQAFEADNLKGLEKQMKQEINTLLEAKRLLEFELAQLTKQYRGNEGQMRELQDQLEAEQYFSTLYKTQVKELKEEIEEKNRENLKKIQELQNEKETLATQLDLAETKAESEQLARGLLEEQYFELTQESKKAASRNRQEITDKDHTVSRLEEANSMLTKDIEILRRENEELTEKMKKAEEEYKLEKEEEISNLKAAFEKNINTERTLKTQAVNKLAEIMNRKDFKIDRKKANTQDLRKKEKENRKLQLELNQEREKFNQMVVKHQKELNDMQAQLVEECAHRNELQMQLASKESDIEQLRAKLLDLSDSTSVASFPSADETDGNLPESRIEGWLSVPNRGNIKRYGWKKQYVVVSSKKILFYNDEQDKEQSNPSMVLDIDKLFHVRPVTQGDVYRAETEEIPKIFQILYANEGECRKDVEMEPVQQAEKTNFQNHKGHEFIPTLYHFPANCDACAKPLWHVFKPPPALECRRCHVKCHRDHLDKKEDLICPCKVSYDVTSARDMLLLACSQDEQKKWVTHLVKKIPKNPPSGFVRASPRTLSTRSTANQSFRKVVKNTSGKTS

[3] = target: Platelet-derived growth factor receptor alpha (Homo sapiens) (UniProt P16234); assay: Inhibition of PDGFRalpha (unknown origin) at 1 uM by KINOMEscanning assay relative to control; values are per cent of control
[4] = target: Mitogen-activated protein kinase 3 (Homo sapiens) (UniProt P27361); assay: Inhibition of ERK1 (unknown origin) at 1 uM by KINOMEscanning assay relative to control; values are per cent of control
[5] = test system: Mast/stem cell growth factor receptor Kit (Homo sapiens), P10721 [D816H]; assay: Inhibition of c-KIT D816H mutant (unknown origin) at 1 uM by KINOMEscanning assay relative to control; values are per cent of control
Mast/stem cell growth factor receptor Kit (Homo sapiens), P10721 [D816H], sequence (P10721 whole entry D816H): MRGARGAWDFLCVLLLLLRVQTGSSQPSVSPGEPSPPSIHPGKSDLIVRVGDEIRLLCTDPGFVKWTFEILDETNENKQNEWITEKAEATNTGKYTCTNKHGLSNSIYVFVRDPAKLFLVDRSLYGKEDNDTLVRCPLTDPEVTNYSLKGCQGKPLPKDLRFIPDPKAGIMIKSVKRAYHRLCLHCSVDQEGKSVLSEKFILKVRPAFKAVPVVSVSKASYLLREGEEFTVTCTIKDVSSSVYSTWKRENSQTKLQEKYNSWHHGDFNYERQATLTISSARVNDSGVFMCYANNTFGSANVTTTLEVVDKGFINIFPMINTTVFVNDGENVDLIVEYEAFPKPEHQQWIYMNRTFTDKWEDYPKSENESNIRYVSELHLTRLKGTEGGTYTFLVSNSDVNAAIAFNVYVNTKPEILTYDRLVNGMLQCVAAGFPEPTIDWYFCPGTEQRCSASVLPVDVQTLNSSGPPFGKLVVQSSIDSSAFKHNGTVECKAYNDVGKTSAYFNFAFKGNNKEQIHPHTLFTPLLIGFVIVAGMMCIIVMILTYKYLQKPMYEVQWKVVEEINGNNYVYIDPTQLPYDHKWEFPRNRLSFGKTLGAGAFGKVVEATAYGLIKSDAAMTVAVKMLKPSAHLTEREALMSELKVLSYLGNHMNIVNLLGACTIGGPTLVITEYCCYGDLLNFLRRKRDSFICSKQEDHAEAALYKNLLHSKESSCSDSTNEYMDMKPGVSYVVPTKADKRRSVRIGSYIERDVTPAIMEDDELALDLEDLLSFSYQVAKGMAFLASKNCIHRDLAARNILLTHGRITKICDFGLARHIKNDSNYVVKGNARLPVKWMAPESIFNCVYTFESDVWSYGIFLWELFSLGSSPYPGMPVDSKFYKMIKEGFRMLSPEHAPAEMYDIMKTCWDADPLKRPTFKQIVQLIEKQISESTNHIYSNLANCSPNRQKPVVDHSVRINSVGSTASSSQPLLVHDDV

[6] = Antiproliferative activity against human HMC-1.2 cells carrying V560G, D816V mutant assessed as cell growth inhibition by MTT assay; type: functional, cell-based
Outline: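 Cell viability by MTT assay in imatinib-resistant HMC-1.2 human mast cells (V560G, D816V), 48 h exposure across a range of concentrations.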

[7] = target: Dual specificity mitogen-activated protein kinase kinase 2 (Homo sapiens) (UniProt P36507); assay: Inhibition of MEK2 (unknown origin) at 1 uM by KINOMEscanning assay relative to control; values are per cent of control
Dual specificity mitogen-activated protein kinase kinase 2 (Homo sapiens), sequence (P36507 whole entry): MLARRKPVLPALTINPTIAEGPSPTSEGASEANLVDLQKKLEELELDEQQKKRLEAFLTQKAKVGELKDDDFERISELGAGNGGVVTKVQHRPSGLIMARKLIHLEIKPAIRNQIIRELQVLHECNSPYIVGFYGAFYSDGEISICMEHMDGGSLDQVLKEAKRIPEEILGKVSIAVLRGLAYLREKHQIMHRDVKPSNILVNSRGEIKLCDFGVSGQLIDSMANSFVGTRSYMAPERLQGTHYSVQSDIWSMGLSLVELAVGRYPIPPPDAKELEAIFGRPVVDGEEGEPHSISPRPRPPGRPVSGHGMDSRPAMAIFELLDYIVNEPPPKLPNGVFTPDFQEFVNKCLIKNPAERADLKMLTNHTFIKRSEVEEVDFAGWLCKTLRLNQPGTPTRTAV

[8] = target: 5'-AMP-activated protein kinase catalytic subunit alpha-2 (Homo sapiens) (UniProt P54646); assay: Inhibition of AMPKalpha 2 (unknown origin) at 1 uM by KINOMEscanning assay relative to control; values are per cent of control
[9] = target: T2, 3-phosphoinositide-dependent protein kinase 1 (Homo sapiens) (UniProt O15530); assay: Inhibition of PDPK1 (unknown origin) at 1 uM by KINOMEscanning assay relative to control; values are per cent of control
T2 sequence (whole entry): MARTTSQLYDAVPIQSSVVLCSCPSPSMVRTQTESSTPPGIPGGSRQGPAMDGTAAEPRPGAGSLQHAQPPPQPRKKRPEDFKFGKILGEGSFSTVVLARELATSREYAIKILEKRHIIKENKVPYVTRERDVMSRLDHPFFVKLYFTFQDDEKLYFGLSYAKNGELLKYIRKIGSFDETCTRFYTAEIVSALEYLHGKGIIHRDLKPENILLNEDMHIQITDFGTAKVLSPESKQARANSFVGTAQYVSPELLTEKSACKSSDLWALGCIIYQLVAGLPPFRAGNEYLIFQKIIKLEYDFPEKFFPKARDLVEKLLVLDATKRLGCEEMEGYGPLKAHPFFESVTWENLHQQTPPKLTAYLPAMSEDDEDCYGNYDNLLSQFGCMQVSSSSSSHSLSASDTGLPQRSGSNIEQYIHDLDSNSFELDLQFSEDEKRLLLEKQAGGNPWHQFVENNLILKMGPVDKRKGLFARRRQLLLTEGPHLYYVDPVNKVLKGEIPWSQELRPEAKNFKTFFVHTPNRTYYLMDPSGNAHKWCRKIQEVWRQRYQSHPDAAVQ

[10] = target: Mitogen-activated protein kinase 14 (Homo sapiens) (UniProt Q16539); assay: Inhibition of p38alpha (unknown origin) at 1 uM by KINOMEscanning assay relative to control; values are per cent of control
Mitogen-activated protein kinase 14 (Homo sapiens), sequence (Q16539 whole entry): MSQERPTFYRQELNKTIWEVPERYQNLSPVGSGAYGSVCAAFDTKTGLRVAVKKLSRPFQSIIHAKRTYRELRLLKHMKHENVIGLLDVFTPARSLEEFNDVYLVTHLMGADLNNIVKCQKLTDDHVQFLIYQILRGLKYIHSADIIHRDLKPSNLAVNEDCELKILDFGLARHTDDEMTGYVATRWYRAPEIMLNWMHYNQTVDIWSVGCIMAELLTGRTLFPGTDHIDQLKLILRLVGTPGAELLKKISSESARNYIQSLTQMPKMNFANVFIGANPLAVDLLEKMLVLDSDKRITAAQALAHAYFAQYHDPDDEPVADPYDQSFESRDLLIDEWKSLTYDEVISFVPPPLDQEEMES

[11] = target: Serine/threonine-protein kinase PLK1 (Homo sapiens) (UniProt P53350); assay: Inhibition of PLK1 (unknown origin) at 1 uM by KINOMEscanning assay relative to control; values are per cent of control
Serine/threonine-protein kinase PLK1 (Homo sapiens), sequence (P53350 whole entry): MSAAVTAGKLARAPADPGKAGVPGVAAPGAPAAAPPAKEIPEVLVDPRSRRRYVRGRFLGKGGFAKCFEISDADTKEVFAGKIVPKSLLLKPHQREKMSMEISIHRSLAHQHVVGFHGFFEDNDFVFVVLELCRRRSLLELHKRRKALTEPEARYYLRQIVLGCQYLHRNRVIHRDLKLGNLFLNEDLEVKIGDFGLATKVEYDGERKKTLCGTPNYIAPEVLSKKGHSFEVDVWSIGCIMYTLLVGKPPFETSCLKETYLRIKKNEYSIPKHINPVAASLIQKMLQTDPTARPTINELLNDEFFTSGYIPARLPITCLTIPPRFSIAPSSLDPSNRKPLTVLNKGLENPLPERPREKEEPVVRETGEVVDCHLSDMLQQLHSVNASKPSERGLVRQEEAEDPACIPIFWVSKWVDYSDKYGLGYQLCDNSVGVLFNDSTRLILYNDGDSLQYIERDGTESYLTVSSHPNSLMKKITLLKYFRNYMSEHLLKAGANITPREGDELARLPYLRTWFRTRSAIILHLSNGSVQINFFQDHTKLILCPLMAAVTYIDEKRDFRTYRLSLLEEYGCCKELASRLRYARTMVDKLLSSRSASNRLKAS

[12] = target: RAC-alpha serine/threonine-protein kinase (Homo sapiens) (UniProt P31749); assay: Inhibition of AKT1 (unknown origin) at 1 uM by KINOMEscanning assay relative to control; values are per cent of control
[13] = target: Calcium/calmodulin-dependent protein kinase type 1 (Homo sapiens) (UniProt Q14012); assay: Inhibition of CAMK1 (unknown origin) at 1 uM by KINOMEscanning assay relative to control; values are per cent of control
Calcium/calmodulin-dependent protein kinase type 1 (Homo sapiens), sequence (Q14012 whole entry, looked up): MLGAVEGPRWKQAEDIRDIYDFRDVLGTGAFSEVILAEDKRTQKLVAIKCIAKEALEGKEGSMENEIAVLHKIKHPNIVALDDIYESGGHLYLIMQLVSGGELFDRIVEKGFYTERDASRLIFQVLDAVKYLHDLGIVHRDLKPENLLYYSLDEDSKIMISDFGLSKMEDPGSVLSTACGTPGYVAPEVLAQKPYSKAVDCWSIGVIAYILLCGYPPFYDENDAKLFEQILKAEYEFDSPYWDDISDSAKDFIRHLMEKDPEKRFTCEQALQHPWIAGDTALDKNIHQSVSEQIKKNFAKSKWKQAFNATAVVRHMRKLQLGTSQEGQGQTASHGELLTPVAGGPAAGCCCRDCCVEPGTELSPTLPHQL

[14] = target: Aurora kinase B (Homo sapiens) (UniProt Q96GD4); assay: Inhibition of AURKB (unknown origin) at 1 uM by KINOMEscanning assay relative to control; values are per cent of control
[15] = target: Fibroblast growth factor receptor 1 (Homo sapiens) (UniProt P11362); assay: Inhibition of FGFR1 (unknown origin) at 1 uM by KINOMEscanning assay relative to control; values are per cent of control
Fibroblast growth factor receptor 1 (Homo sapiens), sequence (P11362 22-822 limits assumed): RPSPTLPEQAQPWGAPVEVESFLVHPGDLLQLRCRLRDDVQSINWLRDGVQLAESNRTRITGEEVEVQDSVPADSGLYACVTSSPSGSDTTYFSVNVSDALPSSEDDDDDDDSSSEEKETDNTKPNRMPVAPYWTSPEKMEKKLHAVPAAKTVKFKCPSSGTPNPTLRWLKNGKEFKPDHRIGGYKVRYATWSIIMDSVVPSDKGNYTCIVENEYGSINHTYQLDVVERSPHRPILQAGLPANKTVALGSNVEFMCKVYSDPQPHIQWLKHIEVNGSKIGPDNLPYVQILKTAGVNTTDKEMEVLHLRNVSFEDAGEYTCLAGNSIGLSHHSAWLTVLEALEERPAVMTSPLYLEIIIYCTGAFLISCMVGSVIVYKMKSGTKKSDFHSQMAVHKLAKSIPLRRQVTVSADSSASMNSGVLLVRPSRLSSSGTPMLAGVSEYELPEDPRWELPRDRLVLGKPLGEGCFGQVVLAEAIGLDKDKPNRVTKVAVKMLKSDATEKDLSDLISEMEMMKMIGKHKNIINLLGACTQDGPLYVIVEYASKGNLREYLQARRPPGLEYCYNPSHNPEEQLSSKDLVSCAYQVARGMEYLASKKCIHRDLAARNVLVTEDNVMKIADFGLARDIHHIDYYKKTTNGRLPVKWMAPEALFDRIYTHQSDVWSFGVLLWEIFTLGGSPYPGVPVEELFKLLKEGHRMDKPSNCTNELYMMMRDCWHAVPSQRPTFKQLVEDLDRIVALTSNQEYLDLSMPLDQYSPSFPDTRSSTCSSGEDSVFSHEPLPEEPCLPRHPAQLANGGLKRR

[16] = target: Tyrosine-protein kinase JAK1 (Homo sapiens) (UniProt P23458); assay: Inhibition of JAK1 (unknown origin) at 1 uM by KINOMEscanning assay relative to control; values are per cent of control
[17] = target: Insulin-like growth factor 1 receptor (Homo sapiens) (UniProt P08069); assay: Inhibition of IGF1R (unknown origin) at 1 uM by KINOMEscanning assay relative to control; values are per cent of control
[18] = target: Phosphatidylinositol 4,5-bisphosphate 3-kinase catalytic subunit beta isoform (Homo sapiens) (UniProt P42338); assay: Inhibition of PI3Kbeta (unknown origin) at 1 uM by KINOMEscanning assay relative to control; values are per cent of control
[19] = target: T1, Mast/stem cell growth factor receptor Kit; details: 5 uM
[20] = target: 5'-AMP-activated protein kinase catalytic subunit alpha-1 (Homo sapiens) (UniProt Q13131); assay: Inhibition of AMPKalpha 1 (unknown origin) at 1 uM by KINOMEscanning assay relative to control; values are per cent of control
[21] = target: Serine/threonine-protein kinase B-raf (Homo sapiens) (UniProt P15056); assay: Inhibition of BRAF (unknown origin) at 1 uM by KINOMEscanning assay relative to control; values are per cent of control
[22] = target: Focal adhesion kinase 1 (Homo sapiens) (UniProt Q05397); assay: Inhibition of FAK (unknown origin) at 1 uM by KINOMEscanning assay relative to control; values are per cent of control

T1 sequence (P10721 whole entry): as the sequence (P10721 whole entry D816H) above, with H816D counted along it

Compound `COc1ccc(-c2cnc3[nH]cc(-c4ccc(OC)c(OC)c4)c3c2)cc1N` has a residual activity [1] of 65%, a residual activity [2] of 16% and a residual activity [3] of 21%. The residual activity [4] was 88%, the residual activity [5] was 51% and the IC50 [6] was 0.87 µM. It also gave a residual activity [7] of 90%, a residual activity [8] of 87% and a residual activity [9] of 91%. It also gave a residual activity [10] of 93%, a residual activity [11] of 84% and a residual activity [12] of 92%. For the same compound, the residual activity [13] was 71%, the residual activity [14] was 85% and the residual activity [15] was 92%. It also gave a residual activity [16] of 93%, a residual activity [17] of 79% and a residual activity [18] of 93%. The inhibition [19] was “Active”, the residual activity [20] was 98% and the residual activity [21] was 83%. For the same compound, the residual activity [22] was 93%.
Compound `COc1ccc(-c2cnc3[nH]cc(-c4ccc(OC)c(OC)c4)c3c2)cc1OC` has a residual activity [1] of 48%, a residual activity [2] of 33% and a residual activity [3] of 16%. It also gave a residual activity [4] of 93%, a residual activity [5] of 16% and an IC50 [6] of 0.76 µM. It also gave a residual activity [7] of 92%, a residual activity [8] of 81% and a residual activity [9] of 65%. The residual activity [10] was 96%, the residual activity [11] was 98% and the residual activity [12] was 100%. It also gave a residual activity [13] of 63%, a residual activity [14] of 82% and a residual activity [15] of 89%. The residual activity [16] was 100%, the residual activity [17] was 100% and the residual activity [18] was 100%. The inhibition [19] was “Active”, the residual activity [20] was 100% and the residual activity [21] was 81%. The residual activity [22] was 88%.
`COc1ccc(-c2c[nH]c3ncc(-c4cc(OC)c(OC)c(OC)c4)cc23)cc1OC` showed a residual activity [1] of 42%, a residual activity [2] of 66% and a residual activity [3] of 59%. It also gave a residual activity [4] of 88%, a residual activity [5] of 25% and an IC50 [6] of 0.91 µM. It also gave a residual activity [7] of 93%, a residual activity [8] of 86% and a residual activity [9] of 76%. The residual activity [10] was 100%, the residual activity [11] was 99% and the residual activity [12] was 98%. The residual activity [13] was 61%, the residual activity [14] was 92% and the residual activity [15] was 84%. The residual activity [16] was 92%, the residual activity [17] was 91% and the residual activity [18] was 94%. The inhibition [19] was “Active”, the residual activity [20] was 95% and the residual activity [21] was 78%. It also gave a residual activity [22] of 92%.
Work on `COc1ccc(-c2c[nH]c3ncc(-c4ccc(C(=O)N5CCOCC5)c(N)c4)cc23)cc1OC` yielded a residual activity [1] of 76%, a residual activity [2] of 16% and a residual activity [3] of 36%. For the same compound, the residual activity [4] was 100%, the residual activity [5] was 25% and the IC50 [6] was 2.01 µM. For the same compound, the residual activity [7] was 72%, the residual activity [8] was 82% and the residual activity [9] was 31%. The residual activity [10] was 94%, the residual activity [11] was 84% and the residual activity [12] was 100%. The residual activity [13] was 62%, the residual activity [14] was 44% and the residual activity [15] was 90%. For the same compound, the residual activity [16] was 100%, the residual activity [17] was 96% and the residual activity [18] was 95%. The residual activity [20] was 84%, the residual activity [21] was 78% and the residual activity [22] was 88%.
With `COc1cc(-c2c[nH]c3ncc(-c4cccc(N)c4)cc23)cc(OC)c1OC` the residual activity [1] was 53%, the residual activity [2] was 94% and the residual activity [3] was 65%. The residual activity [4] was 23%, the residual activity [5] was 85% and the IC50 [6] was 0.81 µM. The residual activity [7] was 74%, the residual activity [8] was 77% and the residual activity [9] was 100%. For the same compound, the residual activity [10] was 100%, the residual activity [11] was 100% and the residual activity [12] was 87%. It also gave a residual activity [13] of 53%, a residual activity [14] of 31% and a residual activity [15] of 100%. It also gave a residual activity [16] of 71%, a residual activity [17] of 100% and a residual activity [18] of 87%. For the same compound, the inhibition [19] was “Active”, the residual activity [20] was 90% and the residual activity [21] was 28%. The residual activity [22] was 92%.
